Test results from ChEMBL document CHEMBL5058577, “EUbOPEN Chemogenomics Library 2 (Multiplex)” (2022).

System: U2OS
Assay: Multiplex assay against U2OS
Format: toxicity, cell-based
Details: human
Summary of the method: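 Live cells were stained at seeding with Hoechst33342, BioTracker Green Microtubule Cytoskeleton Dye, MitoTracker Red and Annexin V Alexa Fluor 680. Following compound addition, they were imaged on a CQ1 microscope at 37°C and 5% CO2 and gated by CellPathfinder machine learning into Hoechst high-intensity objects or normal cells, with normal cells split into healthy, pyknosed or fragmented nuclei and pyknosed cells into mitotic or apoptotic. Tubulin, mitochondrial-mass and membrane-permeability phenotypes are per cents of healthy-nucleus cells.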

[1] = 12 h, 1 µM, compound concentration 1 uM, replicate 1
[2] = 12 h, 1 µM, compound concentration 1 uM, replicate 2
[3] = 12 h, 10 µM, compound concentration 10 uM, replicate 1
[4] = 12 h, 10 µM, compound concentration 10 uM, replicate 2
[5] = 24 h, 1 µM, compound concentration 1 uM, replicate 1
[6] = 24 h, 1 µM, compound concentration 1 uM, replicate 2
[7] = 24 h, 10 µM, compound concentration 10 uM, replicate 1
[8] = 24 h, 10 µM, compound concentration 10 uM, replicate 2
[9] = 48 h, 1 µM, compound concentration 1 uM, replicate 1
[10] = 48 h, 1 µM, compound concentration 1 uM, replicate 2
[11] = 48 h, 10 µM, compound concentration 10 uM, replicate 1
[12] = 48 h, 10 µM, compound concentration 10 uM, replicate 2

CN[C@@H](C)C(=O)N[C@H](C(=O)N1CCC[C@H]1C(=O)Nc1snnc1-c1ccccc1)C1CCCCC1 [GDC-0152]
Population Apoptotic (%) [1]: 60%
Population Fragmented Nuclei (%) [1]: 25%
Population Healthy Nuclei (%) [1]: 61%
Population Hoechst High Intensity Objects (%) [1]: 5%
Population Membrane Permeable-Phenotype (%) [1]: 51%
Population Mitochondria Different-Phenotype (%) [1]: 24%
Population Mitotic Cells (%) [1]: 39%
Population Normal (%) [1]: 94%
Population Pyknosed Nuclei (%) [1]: 13%
Population Tubulin-Different-Phenotype (%) [1]: 47%
Total Cell Count [1]: 176
Population Apoptotic (%) [2]: 89%
Population Fragmented Nuclei (%) [2]: 21%
Population Healthy Nuclei (%) [2]: 60%
Population Hoechst High Intensity Objects (%) [2]: 11%
Population Membrane Permeable-Phenotype (%) [2]: 50%
Population Mitochondria Different-Phenotype (%) [2]: 38%
Population Mitotic Cells (%) [2]: 10%
Population Normal (%) [2]: 88%
Population Pyknosed Nuclei (%) [2]: 17%
Population Tubulin-Different-Phenotype (%) [2]: 52%
Total Cell Count [2]: 121
Population Apoptotic (%) [3]: 72%
Population Fragmented Nuclei (%) [3]: 39%
Population Healthy Nuclei (%) [3]: 44%
Population Hoechst High Intensity Objects (%) [3]: 4%
Population Membrane Permeable-Phenotype (%) [3]: 65%
Population Mitochondria Different-Phenotype (%) [3]: 61%
Population Mitotic Cells (%) [3]: 27%
Population Normal (%) [3]: 95%
Population Pyknosed Nuclei (%) [3]: 16%
Population Tubulin-Different-Phenotype (%) [3]: 76%
Total Cell Count [3]: 208
Population Apoptotic (%) [4]: 70%
Population Fragmented Nuclei (%) [4]: 18%
Population Healthy Nuclei (%) [4]: 65%
Population Hoechst High Intensity Objects (%) [4]: 5%
Population Membrane Permeable-Phenotype (%) [4]: 73%
Population Mitochondria Different-Phenotype (%) [4]: 70%
Population Mitotic Cells (%) [4]: 29%
Population Normal (%) [4]: 94%
Population Pyknosed Nuclei (%) [4]: 15%
Population Tubulin-Different-Phenotype (%) [4]: 91%
Total Cell Count [4]: 114
Population Apoptotic (%) [5]: 72%
Population Fragmented Nuclei (%) [5]: 21%
Population Healthy Nuclei (%) [5]: 55%
Population Hoechst High Intensity Objects (%) [5]: 5%
Population Membrane Permeable-Phenotype (%) [5]: 20%
Population Mitochondria Different-Phenotype (%) [5]: 18%
Population Mitotic Cells (%) [5]: 27%
Population Normal (%) [5]: 94%
Population Pyknosed Nuclei (%) [5]: 23%
Population Tubulin-Different-Phenotype (%) [5]: 19%
Total Cell Count [5]: 196
Population Apoptotic (%) [6]: 85%
Population Fragmented Nuclei (%) [6]: 34%
Population Healthy Nuclei (%) [6]: 44%
Population Hoechst High Intensity Objects (%) [6]: 8%
Population Membrane Permeable-Phenotype (%) [6]: 25%
Population Mitochondria Different-Phenotype (%) [6]: 28%
Population Mitotic Cells (%) [6]: 14%
Population Normal (%) [6]: 91%
Population Pyknosed Nuclei (%) [6]: 21%
Population Tubulin-Different-Phenotype (%) [6]: 27%
Total Cell Count [6]: 144
Population Apoptotic (%) [7]: 68%
Population Fragmented Nuclei (%) [7]: 36%
Population Healthy Nuclei (%) [7]: 43%
Population Hoechst High Intensity Objects (%) [7]: 3%
Population Membrane Permeable-Phenotype (%) [7]: 53%
Population Mitochondria Different-Phenotype (%) [7]: 59%
Population Mitotic Cells (%) [7]: 31%
Population Normal (%) [7]: 96%
Population Pyknosed Nuclei (%) [7]: 20%
Population Tubulin-Different-Phenotype (%) [7]: 59%
Total Cell Count [7]: 220
Population Apoptotic (%) [8]: 92%
Population Fragmented Nuclei (%) [8]: 20%
Population Healthy Nuclei (%) [8]: 40%
Population Hoechst High Intensity Objects (%) [8]: 10%
Population Membrane Permeable-Phenotype (%) [8]: 59%
Population Mitochondria Different-Phenotype (%) [8]: 65%
Population Mitotic Cells (%) [8]: 7%
Population Normal (%) [8]: 89%
Population Pyknosed Nuclei (%) [8]: 38%
Population Tubulin-Different-Phenotype (%) [8]: 81%
Total Cell Count [8]: 121
Population Apoptotic (%) [9]: 93%
Population Fragmented Nuclei (%) [9]: 35%
Population Healthy Nuclei (%) [9]: 32%
Population Hoechst High Intensity Objects (%) [9]: 8%
Population Membrane Permeable-Phenotype (%) [9]: 16%
Population Mitochondria Different-Phenotype (%) [9]: 12%
Population Mitotic Cells (%) [9]: 6%
Population Normal (%) [9]: 91%
Population Pyknosed Nuclei (%) [9]: 32%
Population Tubulin-Different-Phenotype (%) [9]: 9%
Total Cell Count [9]: 246
Population Apoptotic (%) [10]: 88%
Population Healthy Nuclei (%) [10]: 30%
Population Membrane Permeable-Phenotype (%) [10]: 38%
Population Mitochondria Different-Phenotype (%) [10]: 17%
Population Mitotic Cells (%) [10]: 11%
Population Pyknosed Nuclei (%) [10]: 34%
Population Tubulin-Different-Phenotype (%) [10]: 27%
Total Cell Count [10]: 170
Population Apoptotic (%) [11]: 100%
Population Fragmented Nuclei (%) [11]: 47%
Population Healthy Nuclei (%) [11]: 22%
Population Hoechst High Intensity Objects (%) [11]: 11%
Population Membrane Permeable-Phenotype (%) [11]: 39%
Population Mitochondria Different-Phenotype (%) [11]: 39%
Population Mitotic Cells (%) [11]: 0%
Population Normal (%) [11]: 88%
Population Pyknosed Nuclei (%) [11]: 29%
Population Tubulin-Different-Phenotype (%) [11]: 43%
Total Cell Count [11]: 246
Population Apoptotic (%) [12]: 98%
Population Fragmented Nuclei (%) [12]: 45%
Population Healthy Nuclei (%) [12]: 8%
Population Hoechst High Intensity Objects (%) [12]: 14%
Population Membrane Permeable-Phenotype (%) [12]: 80%
Population Mitochondria Different-Phenotype (%) [12]: 50%
Population Mitotic Cells (%) [12]: 1%
Population Normal (%) [12]: 85%
Population Pyknosed Nuclei (%) [12]: 45%
Population Tubulin-Different-Phenotype (%) [12]: 80%
Total Cell Count [12]: 138
